Source: PubChem (Broad Institute)
A selection: hits, their analogues and other compounds. The true share with any hit is near 2.1%.
GSIS activator: primary screen for activators of insulin secretion dependent on glucose, INS-1E cells, GLuc reporter luminescence; INS-1E GLuc reporter insulin secretion, 2-3 h; activation, % at 16.6 µM; hit rate 0.61% among 370,000;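 active = lowest replicate activation of at least 40%, so every replicate reaches that level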;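 also: 0% = median of neutral control wells and 100% = median of IBMX positive control wells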
EWS-Fli inh: inhibitors of EWS/Fli oncoprotein transcriptional activity; hit rate 0.67% among 350,000; A673 NR0B1-luciferase reporter, viability-normalised; inhibition, % at 12.6 µM;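 active = mean inhibition of at least 50% after viability correction, with every replicate also passing that limit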;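 also: firefly luciferase signal divided by Alamar Blue viability fluorescence both relative to DMSO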
PGC1a acetyl inh: PGC1a acetylation modulation, inhibitor mode | U2OS PGC1a acetylation, AlphaScreen anti-acetyl-lysine; with virally co-expressed GCN5 acetyltransferase | inhibition, % at 15.6 µM | hit rate 0.17% among 350,000 | AID 651687;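 active = every replicate shows inhibition of at least 40%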;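 also: 0% = neutral control wells and 100% = positive control wells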
PAX8 reporter: inhibitors of PAX8 transcriptional activity in RMG-I cells | RMG-I TPO-luciferase reporter, SteadyGlo, 24 h | hit rate 1.2% among 360,000 | AID 652154 | inhibition, % at 12.6 µM;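 active = mean replicate inhibition at least 60% with every replicate also reaching 60%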;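 also: luciferase light reporting Pax8 driven TPO promoter activity; plate controls were median of neutral control wells for no effect and mitoxantrone controls for full effect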
XiGFP reactiv: X-chromosome reactivation activator; XiGFP mouse fibroblasts, % GFP-positive cells imaging, 3 d; cells co-treated with 5-aza-dC sensitizer; scaled so ellipticine positive control = 100%; activation, % at 7.58 µM; hit rate 0.055% among 360,000; AID 743238;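 active = mean normalized replicate activation at least 10% and every replicate at or above 10%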;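 also: 0% = median of on-plate neutral control wells and 100% = ellipticine 6 µM median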
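Material: XiGFP fibroblasts, SV40-immortalized; Buffer or medium: DMEM containing 5-aza-dC; Compound dosing: single point; Times: 3 days compound exposure.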
AF4-AF9 inh: blocks AF4 peptide binding to human AF9; AID 651704; hit rate 0.47% among 350,000; inhibition, % at 10 µM; AlphaScreen, biotin-AF4 peptide binding to FLAG-AF9;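 active = every replicate reaching a set inhibition limit, whatever the replicate mean, cut at about 25% in these data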;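 also: 0% = plate neutral control median and 100% = total signal loss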
Target sequence (P42568 whole entry, looked up): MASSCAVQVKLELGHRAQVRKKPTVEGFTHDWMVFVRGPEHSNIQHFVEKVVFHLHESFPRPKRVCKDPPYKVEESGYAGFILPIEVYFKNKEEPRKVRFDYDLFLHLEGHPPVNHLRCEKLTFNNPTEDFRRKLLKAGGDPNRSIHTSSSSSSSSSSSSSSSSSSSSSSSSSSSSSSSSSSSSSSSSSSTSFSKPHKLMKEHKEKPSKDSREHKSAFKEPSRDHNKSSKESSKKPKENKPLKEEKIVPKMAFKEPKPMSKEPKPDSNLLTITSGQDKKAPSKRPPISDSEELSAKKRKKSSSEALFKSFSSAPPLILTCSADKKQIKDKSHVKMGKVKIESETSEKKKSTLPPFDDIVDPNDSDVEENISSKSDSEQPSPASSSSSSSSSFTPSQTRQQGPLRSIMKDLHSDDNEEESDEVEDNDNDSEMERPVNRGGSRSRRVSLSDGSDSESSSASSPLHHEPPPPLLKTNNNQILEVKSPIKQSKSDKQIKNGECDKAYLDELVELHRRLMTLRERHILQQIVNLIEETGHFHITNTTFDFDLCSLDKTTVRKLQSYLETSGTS
Numbers without * were called inactive; ? = inconclusive; · = not tested or not shown.

SMILES | GSIS activator | EWS-Fli inh | PGC1a acetyl inh | PAX8 reporter | XiGFP reactiv | AF4-AF9 inh
O=C(NC1CCCCC1)N1CC(=O)N2[C@H](C1)[C@@H](c1ccc(-c3cccc(F)c3)cc1)[C@@H]2CO | -24 | 2 | 12 | 2 | 0 | 1
COCc1cc(C)nc2sc(C(=O)Nc3ccc(OC)cc3)c(N)c12 | -7 | -117 | 8 | -92 | 0 | -4
O=C(/C=C/Nc1ccc(Br)cc1F)c1ccco1 | 13 | 73* | 4 | -89 | 0 | 4
CCOc1ccc(/C=C2\SC(=S)N(CCCC(=O)NCCCN3CCOCC3)C2=O)cc1 | -5 | 81* | 13 | 50 | 0 | 5
CCOC(=O)c1ccc(N=c2sc(C(=O)OC)cc(=O)n2C2CC2)cc1 | 23 | · | -3 | -7 | · | ·
COc1ccc(C(=O)OCC(=O)NC(=O)NC2CCCC2)cc1OC | 56* | -4 | -1 | 16 | 0 | -1
CC(C)NC(=O)Nc1cccc2c1O[C@@H](CN(C)Cc1ccc(C(=O)O)cc1)[C@@H](C)CN([C@@H](C)CO)C2=O | -7 | -8 | 3 | -7 | 0 | -1
Cc1ccc(-n2nc3c(=O)n(CC(=O)NCCc4cccs4)nc(C)c3c2C)cc1 | 2 | · | -12 | 37 | 0 | -1
O=C(CC(=O)Nc1ccc(Cl)cc1Cl)Nc1ccc(Cl)cc1Cl | -14 | 3 | · | 16 | 0 | -1
CCC(=O)N1CC2(CN(C(=O)Cc3ccccc3)C2)c2c(n(C)c3cc(OC)ccc23)[C@H]1CO | -2 | -9 | · | 7 | 0 | 1
COc1ccc(-c2nnc(SCc3ccccc3F)o2)cc1OC | · | · | -4 | · | · | ·
C[C@@H]1CN([C@@H](C)CO)C(=O)c2cc(NC(=O)Nc3ccc(C(F)(F)F)cc3)ccc2O[C@@H](C)CCCCO[C@@H]1CN(C)Cc1ccc2c(c1)OCO2 | -22 | 0 | -7 | 101* | 0 | -1
CN(C)CCN(C(=O)c1ccc(N2C(=O)CCC2=O)cc1)c1nc2cc3c(cc2s1)OCO3 | 5 | -14 | 0 | 3 | · | ·
Cc1cc(NC(=O)COC(=O)c2oc3c(ccc4ccccc43)c2C)no1 | 43* | 6 | 5 | -12 | 0 | 1
O=C(C[C@H]1C=C[C@@H](NC(=O)C2CCC2)[C@@H](CO)O1)NCCCN1CCOCC1 | 4 | 5 | -9 | 1 | 0 | -1
O=c1cc(-c2ccccc2)nc(SCc2ccccc2)[nH]1 | 79* | · | 6 | · | · | ·
C[C@H](CO)N1C[C@H](C)[C@H](CN(C)Cc2ccc3c(c2)OCO3)Oc2ccc(NC(=O)Nc3ccc(C(F)(F)F)cc3)cc2CC1=O | -18 | 15 | 4 | 7 | 0 | 0
CONc1nc(NC(C)(C)C)nc(OCC#N)n1 | 65* | 4 | · | 36 | 0 | -3
Cc1ccc(-c2ccc(C3[C@@H]4CN(S(=O)(=O)c5ccc(C)cc5)C[C@H]3N4)cc2)cc1 (some centres undefined) | 71 | 8 | -19 | 73* | 0 | -2
COc1ccc(CN(C)C[C@H]2OCCCC[C@@H](C)Oc3ccc(NS(=O)(=O)c4ccc(OC)cc4)cc3C(=O)N([C@@H](C)CO)C[C@@H]2C)cc1 | -30 | 69* | -14 | 24 | 0 | ·
COc1ccc(-c2cc(NC=O)c3ncc(-c4ccc(OC)c(OC)c4)n3c2)cc1 | 52* | ? | -6 | 6 | 7 | 4
CC(Oc1ccccc1)C(=O)NNC(=O)c1ccccn1 (centres undefined) | · | 13 | -14 | 75* | 0 | 2
COC(=O)C1=C(C)NC(c2c(O)ccc3ccccc23)C(C(=O)OC)=C1C (centres undefined) | 53* | · | · | 20 | 0 | ·
COc1ccc(-n2ncc(N(C)n3cccc3)c(Cl)c2=O)cc1 | -1 | · | -2 | · | · | ·
C[C@H](CO)N1C[C@H](C)[C@@H](CN(C)Cc2ccc3c(c2)OCCN3C)OCc2ccccc2-c2c(n(C)c3ccccc23)C1=O | -7 | 9 | -4 | 5 | -1 | 31*
COC(=O)C12OCC34C(CC5C(C)=C(O)C(=O)CC5(C)C3C(O)C1O)OC(=O)C(OC(=O)C=C(C)C)C24 (centres undefined) | -33 | 44 | ? | 99* | 0 | -4
O=C(CCl)N1N=C(c2ccco2)CC1c1cccs1 (centres undefined) | · | · | -2 | · | · | ·
Cc1ccc(S(=O)(=O)Nc2ccc3c(c2)C(=O)N([C@H](C)CO)C[C@H](C)[C@H](CN(C)C(=O)C2CCCCC2)OCCCC[C@H](C)O3)cc1 | -21 | 9 | 5 | 17 | 0 | 1
